Laboratory results as given in ChEMBL document CHEMBL3232775, “Synthesis and evaluation of amide side-chain modified Agomelatine analogues as potential antidepressant-like agents” (Bioorg Med Chem Lett, 2014).
Activity calls are given as the source filed them. No cut-off for these calls is given here.

What was measured:
[1] = Cytotoxicity against human HEK293 cells assessed as inhibitory rate at 80 uM after 24 hrs by MTT assay; format: cell-based; details: read-out: INH
Summary of the method: (§1)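 Human normal liver L02 cells and human embryonic kidney 293 cells treated with compound at 80 μM for 24 h. Viability of untreated cells taken as 100%; inhibitory rate reported as mean ± SD of three independent experiments.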

[2] = Octanol-water partition coefficient, log P of the compound; format: physicochemical
[3] = Cytotoxicity against human L02 cells assessed as inhibitory rate at 80 uM after 24 hrs by MTT assay; format: cell-based; details: read-out: INH; summary of the method: as §1
PC-12 = assay: Inhibition of corticosterone-induced rat PC12 cells lesions assessed as protection rate at 1.25 uM after 24 hrs by MTT assay; format: functional; parameters: scale not given: the % may be the effect or the level left
Summary of the method: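 Rat PC12 cells injured with corticosterone and co-treated with compound at 1.25 μM, absorbance read 24 h after treatment. Protection rate = (A_d − A_c)/A_c × 100%, where A_c is the mean absorbance of corticosterone-only controls and A_d that of corticosterone plus compound. Six independent experiments, ± SD.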

Mus musculus = assay: Antidepressant activity in C57 mouse assessed as decrease in immobility time at 32 mg/kg, ip on days 2 to 15 by forced swimming test; format: functional, organism-based; parameters: dose 32 mg/kg

Row | Structure (SMILES) | cytotoxicity at 24 h, 80 µM [1] | logP [2] | cytotoxicity at 24 h, 80 µM [3] | Activity (PC-12) | Activity (Mus musculus)
1 | COc1ccc2cccc(CCNC(=O)N3CCC3)c2c1 | 28.4% | 1.56 | 18.4% | 15.7% | –
2 | COc1ccc2cccc(CCNC(=O)N3CCCCC3)c2c1 | 16.6% | 2.81 | 22.6% | -11.5% | –
3 | COc1ccc2cccc(CCNC(=O)CC(C)(C)CC(=O)O)c2c1 | 34.1% | 1.75 | 5.7% | 6.3% | –
4 | COc1ccc2cccc(CCN3C(=O)C(C)=C(C)C3=O)c2c1 | 9.6% | 1.53 | 13.8% | 34.2% | Active
5 | COc1ccc2cccc(CCNC(=O)N3CCN(C)CC3)c2c1 | 46.6% | 1.88 | 20.1% | 13.6% | –
6 | COc1ccc2cccc(CCN3C(=O)CC(C)(C)CC3=O)c2c1 | 41.9% | 2.78 | 10.4% | -50.3% | –
7 | COc1ccc2cccc(CCNC(=O)N(C)CCO)c2c1 | 7.1% | 1.12 | 5.5% | -19.5% | –
8 | CCN1CCN(C(=O)NCCc2cccc3ccc(OC)cc23)CC1 | 3.9% | 1.35 | 3.1% | -7.7% | –
9 | COc1ccc2cccc(CCNC(=O)N3CCN(C(=O)OC(C)(C)C)CC3)c2c1 | 13.3% | 1.06 | 3% | 6.3% | –
10 | CNCCC(Oc1ccc(C(F)(F)F)cc1)c1ccccc1 (stereo not drawn) [FLUOXETINE] | – | – | – | 19.7% | –
11 | COc1ccc2cccc(CCNC(=O)N3CCC(c4ccccc4)CC3)c2c1 | 16.5% | 2.05 | 8.6% | 2.5% | –
12 | COc1ccc2cccc(CCNC(=O)/C=C/C(=O)O)c2c1 | 33% | 1.54 | 3.4% | 23.2% | inactive
13 | COc1ccc2cccc(CCN3C(=O)CCC3=O)c2c1 | 8.1% | 1.87 | 8.5% | -16.8% | –
14 | COc1ccc2cccc(CCN3C(=O)C(Cl)=C(Cl)C3=O)c2c1 | 17.2% | 1.99 | 3.4% | -12.8% | –
15 | COc1ccc2cccc(CCNC(=O)CC3(CC(=O)O)CCCC3)c2c1 | 13.4% | -1.17 | 4.1% | -17.5% | –
16 | COc1ccc2cccc(CCNC(=O)N3CCCC3)c2c1 | 28.4% | -0.52 | 19.3% | 9.8% | –
17 | COc1ccc2cccc(CCNC(C)=O)c2c1 [AGOMELATINE] | 26.6% | 1.62 | 20.2% | 26.2% | –
18 | COc1ccc2cccc(CCNC(=O)/C(Cl)=C(\Cl)C(=O)O)c2c1 | 18.6% | 1.18 | 3.8% | -8.4% | –
19 | COc1ccc2cccc(CCN3C(=O)c4ccc(Br)cc4C3=O)c2c1 | 11.5% | 2.57 | 9.1% | -10.5% | –
20 | COc1ccc2cccc(CCNC(=O)/C(C)=C(\C)C(=O)O)c2c1 | 13.2% | 2.01 | 5.8% | 2.8% | –
21 | COc1ccc2cccc(CCNC(=O)CCC(=O)O)c2c1 | 13.9% | 1.35 | 3.1% | 11% | –
